This is an account of results in ChEMBL document CHEMBL3124934, “Identification of a methoxynaphthalene scaffold as a core replacement in quinolizidinone amide M(1) positive allosteric modulators” (Bioorg Med Chem Lett, 2014).

A short description of data set [1]: Plasma protein binding in rat plasma. Format: ADME, cell-free. The following applies: read-out: PPB (converted).
Data set [2] is described as follows: Apparent permeability of the compound. Format: physicochemical. The following applies: not told.
Data set [3] addresses T1, Muscarinic acetylcholine receptor M1 (Homo sapiens) (UniProt P11229).
T1 sequence (whole entry): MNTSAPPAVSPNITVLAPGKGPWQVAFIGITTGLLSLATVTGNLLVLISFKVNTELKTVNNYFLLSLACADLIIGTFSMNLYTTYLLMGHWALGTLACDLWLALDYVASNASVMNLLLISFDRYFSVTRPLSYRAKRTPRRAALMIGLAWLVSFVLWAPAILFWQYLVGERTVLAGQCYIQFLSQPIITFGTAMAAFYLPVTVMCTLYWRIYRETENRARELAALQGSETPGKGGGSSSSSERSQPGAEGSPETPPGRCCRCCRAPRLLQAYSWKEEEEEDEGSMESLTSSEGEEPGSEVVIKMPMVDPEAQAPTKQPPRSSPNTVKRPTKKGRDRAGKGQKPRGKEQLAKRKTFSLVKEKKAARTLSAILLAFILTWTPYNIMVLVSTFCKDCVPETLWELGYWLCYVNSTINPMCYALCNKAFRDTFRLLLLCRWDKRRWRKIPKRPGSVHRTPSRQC
Nature of the data set: Positive allosteric modulation of human muscarinic M1 receptor expressed CHO cells assessed as intrinsic potency of acetylcholine-induced calcium mobilization by FLIPR assay relative to control. Format: functional, cell-based. The procedure, abridged: (§1)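 Human M1 receptor expressed in CHO cells, with calcium mobilization read by FLIPR. Inflection point (IP, nM) and % max response are taken as the numerical average of at least two experiments. Interassay variability was ±30% for IP unless noted otherwise.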
In general terms: Calcium assays in cells follow changes in intracellular calcium, usually with a dye or a luminescent sensor.

The next data set concerns Cerebrospinal fluid. Nature of the data set: Drug level in Sprague-Dawley rat cerebrospinal fluid at 10 mg/kg, po. Further: time not given here. Format: ADME, organism-based. More on the design: dose 10 mg/kg, route oral. The following applies: in vivo, read-out: Drug uptake.
Data set [4] in a line: Ratio of drug level in brain to plasma in Sprague-Dawley rat at 10 mg/kg, po. The following applies: read-out: BPR. Also noted: dose 10 mg/kg, route oral. Format: ADME, organism-based.
In data set [5] the target is ATP-dependent translocase ABCB1 (Homo sapiens, UniProt P08183). Nature of the data set: Activity at human MDR1 assessed as ratio of permeability from basolateral to apical side over permeability from apical to basolateral side by cell based assay.
For data set [6], the target named is Multidrug resistance protein 1a (Rattus norvegicus, UniProt Q6PSM0). Nature of the data set: Activity at rat MDR1a assessed as ratio of permeability from basolateral to apical side over permeability from apical to basolateral side by cell based assay.
Data set [7] deals with T1, Muscarinic acetylcholine receptor M1 (Homo sapiens). Nature of the data set: Positive allosteric modulation of human muscarinic M1 receptor expressed CHO cells assessed as intrinsic potency of acetylcholine-induced calcium mobilization by FLIPR assay. Format: functional, cell-based. A digest of the protocol:
as §1

Another data set deals with Plasma. Nature of the data set: Plasma concentration in Sprague-Dawley rat at 10 mg/kg, po. Further: time not given here. The following applies: in vivo. More on the design: dose 10 mg/kg, route oral. Format: ADME, organism-based.
A short description of data set [8]: Ratio of drug level in cerebrospinal fluid in Sprague-Dawley rat at 10 mg/kg, po to unbound fraction in rat plasma. Format: ADME, organism-based, CSF/Plasma. Also noted: dose 10 mg/kg, route oral. The following applies: in vivo.
A further data set concerns Brain. Nature of the data set: Drug level in Sprague-Dawley rat brain at 10 mg/kg, po. Further: time not given here. Format: ADME, organism-based. More on the design: dose 10 mg/kg, route oral. The following applies: in vivo, read-out: Drug uptake.
The target of data set [9] is T1, Muscarinic acetylcholine receptor M1 (Homo sapiens). Nature of the data set: Positive allosteric modulation of human muscarinic M1 receptor expressed CHO cells assessed as intrinsic potency of acetylcholine-induced calcium mobilization by FLIPR assay relative to acetylcholine. Format: functional, cell-based. A digest of the protocol:
as §1

Multidrug resistance protein 1a, sequence (Q6PSM0 whole entry): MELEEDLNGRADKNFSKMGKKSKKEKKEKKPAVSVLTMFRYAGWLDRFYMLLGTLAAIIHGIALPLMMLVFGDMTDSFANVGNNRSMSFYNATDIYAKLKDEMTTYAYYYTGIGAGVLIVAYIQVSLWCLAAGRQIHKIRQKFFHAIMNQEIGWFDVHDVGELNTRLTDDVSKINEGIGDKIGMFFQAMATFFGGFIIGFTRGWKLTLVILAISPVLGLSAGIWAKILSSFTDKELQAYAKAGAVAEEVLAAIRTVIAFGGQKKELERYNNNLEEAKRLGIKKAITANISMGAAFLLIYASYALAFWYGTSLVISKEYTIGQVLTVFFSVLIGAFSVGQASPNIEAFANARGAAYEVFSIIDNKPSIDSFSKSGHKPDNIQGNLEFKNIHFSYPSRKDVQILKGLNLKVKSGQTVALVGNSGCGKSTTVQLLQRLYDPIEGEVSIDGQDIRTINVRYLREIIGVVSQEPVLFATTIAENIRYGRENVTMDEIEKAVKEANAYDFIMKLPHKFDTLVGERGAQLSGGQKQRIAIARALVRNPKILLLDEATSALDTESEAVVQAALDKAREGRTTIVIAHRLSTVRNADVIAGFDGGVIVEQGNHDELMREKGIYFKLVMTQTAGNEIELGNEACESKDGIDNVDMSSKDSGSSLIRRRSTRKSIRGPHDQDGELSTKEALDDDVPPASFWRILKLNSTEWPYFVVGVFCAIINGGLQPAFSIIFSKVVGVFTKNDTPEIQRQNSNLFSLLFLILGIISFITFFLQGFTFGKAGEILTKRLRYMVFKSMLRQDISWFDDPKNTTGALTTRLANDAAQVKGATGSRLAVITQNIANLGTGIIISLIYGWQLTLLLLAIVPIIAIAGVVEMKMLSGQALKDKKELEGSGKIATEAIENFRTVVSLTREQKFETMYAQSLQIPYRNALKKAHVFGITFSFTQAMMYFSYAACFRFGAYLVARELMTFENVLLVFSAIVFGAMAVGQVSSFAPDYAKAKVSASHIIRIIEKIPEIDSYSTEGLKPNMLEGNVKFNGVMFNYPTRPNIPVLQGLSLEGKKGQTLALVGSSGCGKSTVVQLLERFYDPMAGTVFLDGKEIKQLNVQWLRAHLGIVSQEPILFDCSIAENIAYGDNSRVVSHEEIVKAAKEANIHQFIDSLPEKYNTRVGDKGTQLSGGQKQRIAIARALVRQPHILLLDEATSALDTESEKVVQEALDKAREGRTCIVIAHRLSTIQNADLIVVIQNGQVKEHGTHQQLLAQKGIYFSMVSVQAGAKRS
ATP-dependent translocase ABCB1, sequence (P08183 whole entry): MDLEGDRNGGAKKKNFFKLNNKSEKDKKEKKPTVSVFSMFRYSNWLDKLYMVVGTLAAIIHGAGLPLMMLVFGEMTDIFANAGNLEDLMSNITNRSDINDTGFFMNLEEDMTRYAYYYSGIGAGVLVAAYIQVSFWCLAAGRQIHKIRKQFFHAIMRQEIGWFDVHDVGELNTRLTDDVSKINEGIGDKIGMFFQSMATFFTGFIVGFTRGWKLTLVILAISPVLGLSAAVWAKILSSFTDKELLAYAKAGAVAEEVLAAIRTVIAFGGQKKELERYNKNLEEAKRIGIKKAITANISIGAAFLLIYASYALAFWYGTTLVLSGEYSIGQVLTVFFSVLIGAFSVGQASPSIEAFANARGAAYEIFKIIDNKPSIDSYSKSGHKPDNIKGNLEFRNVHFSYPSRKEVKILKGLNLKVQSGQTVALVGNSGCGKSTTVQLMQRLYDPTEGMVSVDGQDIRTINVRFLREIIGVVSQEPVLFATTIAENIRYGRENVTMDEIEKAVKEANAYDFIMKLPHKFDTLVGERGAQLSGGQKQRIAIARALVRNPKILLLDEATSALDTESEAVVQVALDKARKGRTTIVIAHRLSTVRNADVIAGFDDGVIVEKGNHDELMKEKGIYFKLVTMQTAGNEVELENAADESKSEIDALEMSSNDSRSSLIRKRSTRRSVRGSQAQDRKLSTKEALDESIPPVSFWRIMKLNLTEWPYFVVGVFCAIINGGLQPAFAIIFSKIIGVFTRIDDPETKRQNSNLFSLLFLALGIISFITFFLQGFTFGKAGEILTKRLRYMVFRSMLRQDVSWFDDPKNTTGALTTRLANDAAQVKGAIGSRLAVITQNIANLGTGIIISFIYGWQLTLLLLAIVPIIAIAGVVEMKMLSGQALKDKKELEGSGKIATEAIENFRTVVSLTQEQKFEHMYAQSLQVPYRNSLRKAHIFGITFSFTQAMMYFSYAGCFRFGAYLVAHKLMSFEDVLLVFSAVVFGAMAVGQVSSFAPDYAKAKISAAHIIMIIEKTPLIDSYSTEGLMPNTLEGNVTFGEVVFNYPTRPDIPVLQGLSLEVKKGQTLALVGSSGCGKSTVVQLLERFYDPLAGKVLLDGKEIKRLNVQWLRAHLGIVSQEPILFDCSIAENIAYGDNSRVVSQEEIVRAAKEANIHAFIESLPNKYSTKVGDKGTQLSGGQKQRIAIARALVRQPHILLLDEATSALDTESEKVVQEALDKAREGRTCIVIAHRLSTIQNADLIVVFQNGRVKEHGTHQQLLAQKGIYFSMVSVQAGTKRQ

As a reminder, the Papp is the rate of passage across a membrane or cell layer, normalised by area and donor concentration. Regarding `COc1c(C(=O)N[C@H]2CCCC[C@@H]2O)cc(Cc2ccc(Cl)nc2)c2ccccc12`, the fraction unbound in [1] is 0.1. Further, in data set [2], the Papp came to 32 ×10⁻⁶ cm/s. In addition, the %max in data set [3] was determined as 74%. In addition, the concentration in the data set on Cerebrospinal fluid amounted to 5 nM; with Plasma it was 2060 nM; in the data set on Brain, 420 nM. In addition, the Kp in [4] was determined as 0.22. The Ratio in [5] was 1.3; in data set [6], 1.9; in [8], less than 0.1. For the same compound, the Activity in data set [7] was found to be 260 nM.
For `CC(=O)Oc1c(C(=O)N[C@H]2CCCC[C@@H]2O)cc(Cc2ccc(Cl)nc2)c2ccccc12`, the %max in data set [3] worked out at 18%. Further, the Activity in data set [7] is more than 10000 nM.
Regarding `COc1c(C(=O)N[C@H]2CCCC[C@@H]2O)cc(Cc2ccc(C)nc2)c2ccccc12`, the fold change (FC) in [9] came out at 100. Further, in data set [1], the fraction unbound was 0.016. The Papp in data set [2] worked out at 35 ×10⁻⁶ cm/s. Also, the %max in data set [3] is 93%. In addition, the figures for the concentration with Cerebrospinal fluid, in the data set on Plasma and in the data set on Brain were 91 nM, 6020 nM and 1200 nM, respectively. Moreover, the Kp in data set [4] was determined as 0.21. For the same compound, the values for the Ratio in data set [5], in data set [6] and in data set [8] were 1.6, 2.1 and 0.9, respectively. Besides, the Activity in [7] worked out at 121 nM.
As for `COc1c(C(=O)N[C@H]2CCCC[C@@H]2O)cc(Cc2ccc(SC)nc2)c2ccccc12`, the %max in [3] stood at 76%. Also, the Activity in data set [7] stood at 170 nM.
For `C=CCOc1c(C(=O)N[C@H]2CCCC[C@@H]2O)cc(Cc2ccc(Cl)nc2)c2ccccc12`, in that order: 68% and 1100 nM.
The corresponding values for `COc1ccc(Cc2cc(C(=O)N[C@H]3CCCC[C@@H]3O)c(OC)c3ccccc23)cn1` are 85% and 140 nM.
The corresponding values for `C=Cc1ccc(Cc2cc(C(=O)N[C@H]3CCCC[C@@H]3O)c(OC)c3ccccc23)cn1` are 88% and 74 nM.
Take `COc1ccc(Cc2cc(C(=O)O)c(OC)c3ccccc23)cc1`: the Activity in data set [7] came to 3330 nM.
For the compound `COc1c(C(=O)N[C@H]2CCCC[C@@H]2O)cc(Cc2ccc(-n3cccn3)nc2)c2ccccc12`, the fraction unbound in [1] is 0.014. Further, the Papp in data set [2] is 31 ×10⁻⁶ cm/s. For the same compound, the %max in data set [3] worked out at 83%. In addition, the concentration came out at 8.7 nM with Cerebrospinal fluid, 2100 nM with Plasma and 370 nM in the data set with Brain. For the same compound, the Kp in [4] came out at 0.17. The Ratio in data set [5] stood at 1.7; in [6] it was 3.2; in data set [8], 0.34. For the same compound, in [7], the Activity worked out at 87 nM.
Turning to `CCc1ccc(Cc2cc(C(=O)N[C@H]3CCCC[C@@H]3O)c(OC)c3ccccc23)cn1`, the %max in data set [3] was found to be 73%. In data set [7], the Activity came to 190 nM.
For `CCOc1c(C(=O)N[C@H]2CCCC[C@@H]2O)cc(Cc2ccc(Cl)nc2)c2ccccc12`, in that order: 37% and 980 nM.
With `CCc1c(C(=O)N[C@H]2CCCC[C@@H]2O)cc(Cc2ccc(Cl)nc2)c2ccccc12`, in data set [3], the %max was 47%. Besides, the Activity in [7] was determined as 7400 nM.
As for `COc1c(C(=O)N[C@H]2CCCC[C@@H]2O)cc(CN2CCC(C#N)(c3ccccn3)CC2)c2ccccc12`, the apparent permeability (Papp) in data set [2] is 31 ×10⁻⁶ cm/s. In addition, in [3], the %max amounted to 62%. The Ratio in data set [5] turned out to be 1.7; in data set [6] it was 2.3. In addition, in data set [7], the Activity was determined as 303 nM.
For the compound `COc1c(C(=O)N[C@H]2CCCC[C@@H]2O)cc(CN2CCN(c3cnn(C)c3)CC2)c2ccccc12`, in data set [3], the %max amounted to 83%. The Activity in [7] was found to be 3900 nM.
For `COc1c(C(=O)N[C@H]2CCCC[C@@H]2O)cc(Cc2ccc(-c3cnn(C)c3)nc2)c2ccccc12`, the fraction unbound in data set [1] is 0.001. Further, the apparent permeability coefficient (Papp) in [2] is 27 ×10⁻⁶ cm/s. In addition, the %max in [3] was determined as 77%. In addition, the Kp in [4] was 0.06. Further, the Ratio in data set [5] is 1.1; in [6] it was 1.4. Further, the Activity in data set [7] stood at 17 nM. The concentration in the data set with Plasma was 29000 nM; with Brain, 1600 nM.
For the compound `COc1c(C(=O)N[C@H]2CCCC[C@@H]2O)cc(Cc2ccc(-c3cccnc3)nc2)c2ccccc12`, the fold change (FC) in [9] was 10. Besides, the fraction unbound in [1] is 0.006. In addition, in data set [2], the Papp came out at 28 ×10⁻⁶ cm/s. In addition, the %max in data set [3] was 73%. Besides, the concentration in the data set with Cerebrospinal fluid was 11 nM; in the data set with Plasma, 4900 nM; with Brain, 860 nM. Besides, in data set [4], the Kp is 0.2. Also, the Ratio is 0.9 in [5], 1.5 in [6] and 0.38 in data set [8]. Besides, in [7], the Activity was found to be 24 nM.
Consider `COc1c(C(=O)O)cc(CN2CCC(C#N)(c3ccccn3)CC2)c2ccccc12`, for which the Activity in data set [7] was found to be 5400 nM.
As for `N#CC1(c2ccccn2)CCN(Cc2cc(C(=O)N[C@H]3CCCC[C@@H]3O)c(=O)n3ccccc23)CC1`, the Papp in data set [2] was 29 ×10⁻⁶ cm/s. In addition, the Ratio stood at 11.1 in data set [5] and 21.1 in data set [6].
For the compound `COc1c(C(=O)N[C@H]2CCCC[C@@H]2O)cc(CN2CCN(c3cc4ccccc4cn3)CC2)c2ccccc12`, in data set [3], the %max was determined as 57%. The Activity in data set [7] was 4000 nM.
`O=C(N[C@H]1CCCC[C@@H]1O)c1cc(Cc2ccc(Cl)nc2)c2ccccc2c1O`: the %max in [3] stood at 35%. Also, in [7], the Activity was found to be 9100 nM.
